APJ agonist: APJ receptor agonism; activation, % at 20 µM; CHO-K1 APJ PathHunter beta-arrestin, luminescence; 0% DMSO wells, 100% apelin; 0.11% of 330,000 active;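 active means activation more than six SD over the plate average, tested at 20 µM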
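Material: CHO-K1 APJ beta-arrestin complementation cell line; Input: cell density 1000 per well; Incubation: compound stimulation 90 min at 25 °C, detection 60 min; Signal: luminescence from split beta-galactosidase complementation, Galacton Star/Emerald II substrate; Controls: DMSO-only wells as negative, 10 nM Apelin-13 as positive control.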
CXCR6 block: blocks human CXCR6 beta-arrestin recruitment; O00574; CHO-K1 PathHunter CXCR6 beta-arrestin, luminescence; inhibition, % at 20 µM; 0.36% of 360,000 active; AID 602244; in the data active means inhibition above about 34%, passing the limit was not always enough;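 further: antagonist mode with CXCL16 agonist at 10 nM final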
Target sequence (O00574 whole entry, looked up): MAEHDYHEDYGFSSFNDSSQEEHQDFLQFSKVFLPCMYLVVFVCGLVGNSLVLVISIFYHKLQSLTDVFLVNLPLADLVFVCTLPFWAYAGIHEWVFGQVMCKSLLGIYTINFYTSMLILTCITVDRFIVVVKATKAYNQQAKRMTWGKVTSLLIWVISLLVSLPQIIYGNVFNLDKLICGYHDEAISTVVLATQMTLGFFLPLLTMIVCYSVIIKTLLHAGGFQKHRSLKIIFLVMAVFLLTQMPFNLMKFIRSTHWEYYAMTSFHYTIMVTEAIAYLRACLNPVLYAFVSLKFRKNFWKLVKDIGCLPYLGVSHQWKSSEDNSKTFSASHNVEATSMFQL
APJ antag: antagonists of human APJ apelin receptor | P35414 | CHO-K1 APJ beta-arrestin complementation, luminescence | inhibition, % at 20 µM | 0.32% of 330,000 active;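 active means inhibition above about 40% at 20 µM, limit read from the data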;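 further: cells challenged with 10 nM apelin-13 agonist together with compound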
EBI2 block: antagonists of human EBI2 receptor | inhibition, % at 5 µM | EBI2 beta-arrestin recruitment, luminescence, 7a,25-OHC stimulated | P32249 | 0.81% of 360,000 active; in the data active means inhibition above about 38%;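 further: enzyme fragment complementation signal reports receptor beta-arrestin coupling in cells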
CCR6 antag: antagonists of human CCR6 receptor. inhibition, % at 20 µM. 0.49% of 340,000 active. CHO-K1 CCR6 PathHunter beta-arrestin, luminescence, CCL20-stimulated. P51684;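 active means compounds whose inhibition of the agonist-driven luminescence signal at 20 µM reaches about 50%, limit read from the data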;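 further: cells stimulated with CCL20 at 14 nM final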
EBI2 antag conf: confirmation of human EBI2 receptor antagonists; shares compounds with EBI2 block; EBI2 beta-arrestin luminescence, 7a,25-OHC antagonism; 29% of 2,400 active; inhibition, % at 5 µM; AID 651997;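 active means inhibition of at least 50%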
EBI2 ag: EBI2 agonism counter-screen. shares compounds with EBI2 block. EBI2-expressing cells, agonist mode, luminescence, 60 min; 0% vehicle, 100% 7α,25-dihydroxycholesterol control. activation, % at 5 µM. 2,400 tested, under 10 active. AID 652000;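 active means activation of at least 50%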
bGal counter: beta-galactosidase inhibition counter-screen. shares compounds with EBI2 block. purified beta-galactosidase, luminescent Galacton Star, 15 min. inhibition, % at 5 µM. 1% of 2,400 active. AID 652176;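 active means replicate-average signal at least 3 plate SD below neutral wells, shown as high inhibition, flagging enzyme-inhibiting false positives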;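 further: higher means stronger loss of beta-gal luminescence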
A number is an active result; – = inactive; · = no result shown. Compounds with a hit are over-represented: about 1.5% of the library has one in this group of screens.

SMILES | APJ agonist | CXCR6 block | APJ antag | EBI2 block | CCR6 antag | EBI2 antag conf | EBI2 ag | bGal counter
O=C(NCCc1nnc2ccc(SCC(=O)N3CCCC3)nn12)c1ccc(F)cc1 | – | – | – | – | – | · | · | ·
CCN1/C(=C2\C(=O)N(C)C(=S)N2C)C=Cc2cc(OC)ccc21 | – | – | – | – | – | · | · | ·
O=C(COc1ccc2c3c(c(=O)oc2c1)CCC3)N[C@@H](Cc1ccccc1)C(=O)O | – | – | – | – | – | · | · | ·
CN(CC(=O)Nc1c(Cl)cccc1Cl)C(=O)Cc1cccs1 | – | – | – | – | – | · | · | ·
COc1cccc(NC(=O)c2ccc(-n3cnnn3)cc2)c1 | – | – | – | – | – | · | · | ·
Cc1cccc(/C=N/NC(=O)c2cc(-c3cccnc3)nc3c2c(C)nn3-c2ccccc2)c1 | – | – | – | 43.5 | – | – | – | –
Cc1cc(Cl)cc(Cl)c1OCCOc1cccc2cccnc12 | – | – | – | 56.3 | – | – | – | –
O=c1[nH]c(CN2CCN(C/C=C/c3ccccc3)CC2)nc2ccccc12 | – | – | – | – | – | · | · | ·
N/C(Cc1ccc([N+](=O)[O-])cc1)=N\OC(=O)c1cccc(Br)c1 | – | – | – | – | – | · | · | ·
O=C(COc1ccc(Cl)cc1)N1CCN(Cc2ccc3c(c2)OCO3)CC1 | – | – | – | 87 | – | 61 | – | –
O=C(/C=C\c1cccs1)N1CCN(Cc2ccc3c(c2)OCO3)CC1 | – | – | – | 75 | – | 54 | – | –
O=C(Nc1ccc(Oc2ccccc2)nc1)C1CCCCN1Cc1cccc(O)c1 (stereo unspecified) | – | – | – | 93 | – | 74 | – | –
COc1ccc([C@H]2CC(=O)C=C(c3ccc(Cl)c(Cl)c3)C2)cc1 | – | – | – | 79.8 | – | 57.4 | – | –
c1ccc(Nc2ccccn2)cc1 | – | – | – | – | – | · | · | ·
O=C(NCc1ccccn1)[C@@H]1CCCN1C(=O)[C@@H]1CCCN1C(=O)c1c(F)cccc1F | · | – | · | – | · | · | · | ·
CCSc1nnc([C@H](Cc2ccccc2)NC(=O)OC(C)(C)C)o1 | – | – | – | – | – | · | · | ·
O=c1[nH]c(CN2CCN(S(=O)(=O)/C=C/c3ccccc3)CC2)nc2cc(Cl)ccc12 | – | – | – | 71 | – | – | – | –
O=C(COc1ccccc1)N1CCN(C(=O)c2ccc([N+](=O)[O-])cc2)CC1 | – | – | – | 53 | – | – | – | –
O=C(CSc1n[nH]c(=O)n1C1CC1)Nc1ccccc1 | – | – | – | – | – | · | · | ·
O=[N+]([O-])c1ccc(N2CCN(C(=S)NCc3ccc(Cl)cc3)CC2)cc1 | – | – | – | 52 | – | – | – | –
CCCOc1ccc(C(=O)N2CCN(Cc3ccc4c(c3)OCO4)CC2)cc1 | – | – | – | 78 | – | 54 | – | –
O=c1[nH]c(CN2CCN(S(=O)(=O)/C=C/c3ccccc3)CC2)nc2ccccc12 | – | – | – | 46 | – | – | – | –
CCc1nc2ccc(C(=O)NCCOc3ccc(OC)cc3)cn2c1N(C)Cc1cccs1 | · | – | · | 57 | · | – | – | –
CCOC(=O)C1CCN(C(=O)c2cc3c(s2)-c2ccccc2OC3)CC1 | – | – | – | 79 | – | 74 | – | –
CC(C)C(NS(=O)(=O)c1cccc(C(F)(F)F)c1)C(=O)N1CCc2ccccc2C1 (stereo unspecified) | – | – | – | – | – | · | · | ·
CCCOc1ccc(C(=O)Nc2ccc3c(c2)OCO3)cc1 | – | – | – | 52 | – | – | – | –
O=C(c1ccc(Br)cc1)N1CCN(S(=O)(=O)c2ccccc2)CC1 | – | – | – | 47 | – | – | – | –
CCn1cc(CN2CCC(C(=O)Nc3ccc(Oc4ccccc4F)cc3)CC2)cn1 | · | – | · | – | · | · | · | ·
CCc1nc2cc(NC(=O)C3(C)CCCN(C(C)=O)C3)ccc2o1 (stereo unspecified) | · | – | · | – | · | · | · | ·
COc1ccc(Cl)cc1NC(=O)CN(C)C(=O)Cn1cnc2c1c(=O)n(C)c(=O)n2C | – | – | – | – | – | · | · | ·

Screening results from PubChem BioAssay.
